# Measured values of several laboratories.
# HTR2C: 5-hydroxytryptamine receptor 2C (HTR2C, Homo sapiens, UniProt P28335)
Structure (SMILES),target,test,setting,quantity,value
Nc1ncnc2c1ncn2[C@@H]1O[C@H](C[C@@H](N)CC[C@H](N)C(=O)O)[C@@H](O)[C@H]1O,"mRNA cap guanine-N(7) methyltransferase (RNMT, Homo sapiens, UniProt O43148)","enzyme activity, inhibitor",12.5 µM,inhibition,61.8%
COc1cc(CCNC(C)c2ccccc2)c(OC)cc1C#N (stereo not drawn),HTR2C,"calcium signal, agonist",,Emax,41%
COc1cc2c(cc1OC)-c1c(OC)c(OC)cc3c1[C@H](C2)N(C)CC3,HTR2C,"ligand displacement, radioligand",10 µM,inhibition,79%
COc1cc(CCNCc2ccccc2O)c(OC)cc1C#N,HTR2C,"G protein activation, agonist, BRET",,Emax,122%
O=P(O)(O)O[C@H]1[C@H](OP(=O)(O)O)[C@@H](OP(=O)(O)O)[C@H](OP(=O)(O)O)[C@@H](OP(=O)(O)O)[C@H]1OP(=O)(O)O,"Toxin B (tcdB, Clostridioides difficile, UniProt P18177)","binding, ITC",,residence time,0.4 min
CC(C)CC(=O)OC[C@H]1O[C@@](C#N)(c2ccc3c(N)ncnn23)[C@H](O)[C@@H]1O,"B2 bradykinin receptor (BDKRB2, Homo sapiens, UniProt P30411)",cell-free assay,20 µM,inhibition,-2%
COc1cc2c3c(c1OC)-c1c(OC)ccc(Cl)c1CC3N(C)CC2 (racemic),HTR2C,"ligand displacement, radioligand",10 µM,inhibition,80%
COc1cc(CCNC(C)c2ccccc2O)c(OC)cc1Br (stereo not drawn),HTR2C,"calcium signal, agonist",,Emax,92%
[2H]c1c([2H])c([C@]2([2H])CCCN2C(=O)C(C)(C)Oc2ccc3cn[nH]c3c2)c([2H])c([2H])c1C([2H])([2H])[2H],"Tyrosine-protein kinase receptor TYRO3 (TYRO3, Homo sapiens, UniProt Q06418)","binding, competition with immobilised ligand",1 µM,remaining binding,57%
